In data set [1] the target is Vascular endothelial growth factor receptor 2 (Homo sapiens, UniProt P35968). Nature of the data set: Inhibition of KDR by HTRF assay. The procedure, abridged: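 KDR read by homogeneous time-resolved fluorescence with a biotinylated gastrin substrate. IC50 is the mean of two or more separate determinations, each in duplicate.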
Data set [2] relates to HUVEC. Nature of the data set: Inhibition of VEGF-induced proliferation of HUVEC cells. Type of data set: functional, cell-based. Conditions: Homo sapiens. The procedure, abridged:
(§1)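 Human umbilical vein endothelial cell proliferation driven by VEGF or by FGF; IC50 is the mean of two or more separate determinations, each in duplicate.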

Data set [3] relates to HUVEC. Nature of the data set: Inhibition of FGF-induced proliferation of HUVEC cells. Type of data set: functional, cell-based. Conditions: Homo sapiens. The procedure, abridged: as §1
A further data set addresses Angiopoietin-1 receptor (Homo sapiens, UniProt Q02763). Nature of the data set: Inhibition of Tie2.
Data set [4] deals with Hepatocyte growth factor receptor (Homo sapiens, UniProt P08581). Nature of the data set: Inhibition of c-Met.
Hepatocyte growth factor receptor, sequence (P08581 whole entry): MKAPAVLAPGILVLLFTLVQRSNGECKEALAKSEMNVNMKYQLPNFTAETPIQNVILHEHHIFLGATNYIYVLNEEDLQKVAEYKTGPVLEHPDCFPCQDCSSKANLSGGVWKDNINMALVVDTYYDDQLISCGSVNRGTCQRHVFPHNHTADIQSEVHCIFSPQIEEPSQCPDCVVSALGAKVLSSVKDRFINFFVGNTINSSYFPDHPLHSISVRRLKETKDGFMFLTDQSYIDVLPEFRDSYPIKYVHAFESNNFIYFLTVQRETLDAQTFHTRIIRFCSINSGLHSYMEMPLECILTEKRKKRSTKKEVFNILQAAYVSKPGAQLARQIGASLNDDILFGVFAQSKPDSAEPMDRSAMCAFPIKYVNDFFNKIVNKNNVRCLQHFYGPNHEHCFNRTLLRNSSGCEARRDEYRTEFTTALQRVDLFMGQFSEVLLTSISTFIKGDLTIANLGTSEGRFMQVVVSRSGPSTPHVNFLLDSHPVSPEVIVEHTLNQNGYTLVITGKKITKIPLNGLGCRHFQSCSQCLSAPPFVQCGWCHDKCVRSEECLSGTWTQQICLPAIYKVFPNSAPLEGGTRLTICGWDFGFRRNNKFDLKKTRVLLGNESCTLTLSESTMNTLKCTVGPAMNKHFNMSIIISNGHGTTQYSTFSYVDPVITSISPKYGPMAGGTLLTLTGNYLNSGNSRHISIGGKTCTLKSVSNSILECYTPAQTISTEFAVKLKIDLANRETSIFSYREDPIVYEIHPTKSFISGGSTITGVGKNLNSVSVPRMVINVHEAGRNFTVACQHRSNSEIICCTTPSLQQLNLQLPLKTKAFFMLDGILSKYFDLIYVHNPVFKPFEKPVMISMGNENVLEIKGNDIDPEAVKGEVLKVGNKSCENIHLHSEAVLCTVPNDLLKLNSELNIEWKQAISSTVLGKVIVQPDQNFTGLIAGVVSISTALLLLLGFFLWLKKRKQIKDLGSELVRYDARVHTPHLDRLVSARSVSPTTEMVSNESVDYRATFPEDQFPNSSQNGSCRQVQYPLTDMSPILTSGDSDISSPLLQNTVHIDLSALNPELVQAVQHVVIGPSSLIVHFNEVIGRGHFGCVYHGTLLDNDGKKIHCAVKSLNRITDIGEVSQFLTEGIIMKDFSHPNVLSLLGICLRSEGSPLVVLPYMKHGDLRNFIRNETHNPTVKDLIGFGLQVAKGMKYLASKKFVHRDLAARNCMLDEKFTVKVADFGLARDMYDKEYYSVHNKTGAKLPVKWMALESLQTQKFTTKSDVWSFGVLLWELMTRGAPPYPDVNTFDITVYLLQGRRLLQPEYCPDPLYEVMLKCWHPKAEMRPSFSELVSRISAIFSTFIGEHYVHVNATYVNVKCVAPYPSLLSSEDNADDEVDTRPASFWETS
Data set [5] deals with Tyrosine-protein kinase Lck (Homo sapiens, UniProt P06239). The experiment in a line: Inhibition of Lck.
Tyrosine-protein kinase Lck, sequence (P06239 whole entry): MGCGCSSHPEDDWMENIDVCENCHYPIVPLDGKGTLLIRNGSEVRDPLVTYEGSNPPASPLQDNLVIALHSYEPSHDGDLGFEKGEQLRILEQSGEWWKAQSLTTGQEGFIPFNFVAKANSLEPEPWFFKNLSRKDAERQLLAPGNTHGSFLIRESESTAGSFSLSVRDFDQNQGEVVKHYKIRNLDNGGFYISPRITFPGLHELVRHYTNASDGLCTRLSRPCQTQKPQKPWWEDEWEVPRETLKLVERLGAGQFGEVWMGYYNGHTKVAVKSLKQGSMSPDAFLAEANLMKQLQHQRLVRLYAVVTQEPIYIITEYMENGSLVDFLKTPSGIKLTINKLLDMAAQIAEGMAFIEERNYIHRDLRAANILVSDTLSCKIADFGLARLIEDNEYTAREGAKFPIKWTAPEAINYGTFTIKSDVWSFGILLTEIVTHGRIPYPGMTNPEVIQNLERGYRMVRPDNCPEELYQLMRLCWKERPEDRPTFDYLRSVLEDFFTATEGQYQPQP
The nature of data set [6]: Solubility in 0.01 N HCl. Type of data set: physicochemical. The procedure, abridged: (§2)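 Equilibrium solubility measured in 0.01 N HCl, PBS (pH 7), and simulated intestinal fluid.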
The nature of data set [7]: Solubility in PBS at pH 7. Type of data set: physicochemical. The procedure, abridged: as §2
Data set [8] in a line: Solubility in simulated intestinal fluid. Type of data set: physicochemical. The procedure, abridged: as §2
Data set [9] can be described thus: Metabolic stability in human liver microsomes. To be noted: read-out: Stability. Type of data set: ADME, Microsome. The procedure, abridged:
(§3)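 In vitro stability on incubation with human or rat liver microsomal preparations.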

The nature of data set [10]: Metabolic stability in rat liver microsomes. Type of data set: ADME, Microsome. To be noted: read-out: Stability. The procedure, abridged:
as §3

A short description of data set [11]: Clearance in Sprague-Dawley rat at 0.5 mg/kg, iv. Type of data set: ADME, organism-based. The arrangement: dose 0.5 mg/kg, route intravenous. Conditions: in vivo. The procedure, abridged: (§4)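 Male Sprague Dawley rats; single dose, 0.5 mg/kg iv or 2 mg/kg po; mean pharmacokinetic parameters reported.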
A short description of data set [12]: Volume of distribution at steady state in Sprague-Dawley rat at 0.5 mg/kg, iv. Type of data set: ADME, organism-based. The arrangement: dose 0.5 mg/kg, route intravenous. Conditions: in vivo, read-out: Vdss. The procedure, abridged:
as §4

Data set [13] is described as follows: Half life in Sprague-Dawley rat at 0.5 mg/kg, iv. Type of data set: ADME, organism-based. The arrangement: dose 0.5 mg/kg, route intravenous. To be noted: in vivo. The procedure, abridged:
as §4

Data set [14] can be described thus: AUC (0 to infinity) in Sprague-Dawley rat at 2 mg/kg, po. Type of data set: ADME, organism-based. The arrangement: time infinity, dose 2 mg/kg, route oral. Conditions: plasma. The procedure, abridged:
as §4

Data set [15] is described as follows: Cmax in Sprague-Dawley rat at 2 mg/kg, po. To be noted: in vivo. Type of data set: ADME, organism-based. The arrangement: dose 2 mg/kg, route oral. The procedure, abridged: as §4
Data set [16] in a line: Tmax in Sprague-Dawley rat at 2 mg/kg, po. Details: dose 2 mg/kg, route oral. Conditions: in vivo. Type of data set: ADME, organism-based. The procedure, abridged:
as §4

Data set [17] in a line: Oral bioavailability in Sprague-Dawley rat at 2 mg/kg, po. Type of data set: ADME, organism-based. Conditions: in vivo. The procedure, abridged:
as §4

Data set [18] is described as follows: AUC in VEGF-soaked disk implanted Sprague-Dawley rat at […]. Conditions: plasma, read-out: ED50. Details: dose 0.16 mg/kg. Type of data set: ADME, organism-based.
Data set [19] is described as follows: Cmax in VEGF-soaked disk implanted Sprague-Dawley rat at […]. To be noted: in vivo, read-out: ED50. The arrangement: dose 0.16 mg/kg. Type of data set: ADME, organism-based.
Setting [20] is: 0.01 N HCl, read-out: Solubility.
[21] abbreviates: simulated intestinal fluid, read-out: Solubility.

Values after ≈ are worked out from the molar mass of the structure shown.

Angiopoietin-1 receptor, sequence (Q02763 whole entry): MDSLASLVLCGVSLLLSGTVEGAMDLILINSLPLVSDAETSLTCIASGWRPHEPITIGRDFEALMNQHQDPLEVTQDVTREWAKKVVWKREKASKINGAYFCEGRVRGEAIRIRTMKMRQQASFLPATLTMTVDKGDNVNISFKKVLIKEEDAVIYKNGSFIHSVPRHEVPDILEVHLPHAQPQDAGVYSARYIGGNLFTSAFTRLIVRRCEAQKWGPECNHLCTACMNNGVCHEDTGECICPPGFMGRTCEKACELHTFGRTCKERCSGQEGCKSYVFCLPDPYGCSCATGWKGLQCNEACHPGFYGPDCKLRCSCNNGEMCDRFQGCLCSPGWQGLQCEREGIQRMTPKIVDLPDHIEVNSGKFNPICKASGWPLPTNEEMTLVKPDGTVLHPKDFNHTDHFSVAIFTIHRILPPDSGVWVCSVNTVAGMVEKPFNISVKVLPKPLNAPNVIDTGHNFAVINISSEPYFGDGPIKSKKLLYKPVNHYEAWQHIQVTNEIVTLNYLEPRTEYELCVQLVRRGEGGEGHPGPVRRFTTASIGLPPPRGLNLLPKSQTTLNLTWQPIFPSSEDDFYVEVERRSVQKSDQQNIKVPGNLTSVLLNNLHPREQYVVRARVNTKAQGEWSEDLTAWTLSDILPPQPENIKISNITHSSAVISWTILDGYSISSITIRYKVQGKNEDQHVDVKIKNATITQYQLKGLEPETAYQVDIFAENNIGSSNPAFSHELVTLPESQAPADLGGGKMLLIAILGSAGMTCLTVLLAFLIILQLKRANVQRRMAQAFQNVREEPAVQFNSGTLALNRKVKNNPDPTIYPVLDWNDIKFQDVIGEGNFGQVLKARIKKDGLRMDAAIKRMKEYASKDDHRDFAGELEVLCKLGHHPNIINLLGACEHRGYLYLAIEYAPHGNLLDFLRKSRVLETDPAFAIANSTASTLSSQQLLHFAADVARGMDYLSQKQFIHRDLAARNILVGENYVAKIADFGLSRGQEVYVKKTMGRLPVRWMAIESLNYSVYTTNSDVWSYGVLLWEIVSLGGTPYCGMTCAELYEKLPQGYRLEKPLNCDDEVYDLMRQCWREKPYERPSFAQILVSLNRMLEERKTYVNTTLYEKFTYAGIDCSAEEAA
Vascular endothelial growth factor receptor 2, sequence (P35968 whole entry): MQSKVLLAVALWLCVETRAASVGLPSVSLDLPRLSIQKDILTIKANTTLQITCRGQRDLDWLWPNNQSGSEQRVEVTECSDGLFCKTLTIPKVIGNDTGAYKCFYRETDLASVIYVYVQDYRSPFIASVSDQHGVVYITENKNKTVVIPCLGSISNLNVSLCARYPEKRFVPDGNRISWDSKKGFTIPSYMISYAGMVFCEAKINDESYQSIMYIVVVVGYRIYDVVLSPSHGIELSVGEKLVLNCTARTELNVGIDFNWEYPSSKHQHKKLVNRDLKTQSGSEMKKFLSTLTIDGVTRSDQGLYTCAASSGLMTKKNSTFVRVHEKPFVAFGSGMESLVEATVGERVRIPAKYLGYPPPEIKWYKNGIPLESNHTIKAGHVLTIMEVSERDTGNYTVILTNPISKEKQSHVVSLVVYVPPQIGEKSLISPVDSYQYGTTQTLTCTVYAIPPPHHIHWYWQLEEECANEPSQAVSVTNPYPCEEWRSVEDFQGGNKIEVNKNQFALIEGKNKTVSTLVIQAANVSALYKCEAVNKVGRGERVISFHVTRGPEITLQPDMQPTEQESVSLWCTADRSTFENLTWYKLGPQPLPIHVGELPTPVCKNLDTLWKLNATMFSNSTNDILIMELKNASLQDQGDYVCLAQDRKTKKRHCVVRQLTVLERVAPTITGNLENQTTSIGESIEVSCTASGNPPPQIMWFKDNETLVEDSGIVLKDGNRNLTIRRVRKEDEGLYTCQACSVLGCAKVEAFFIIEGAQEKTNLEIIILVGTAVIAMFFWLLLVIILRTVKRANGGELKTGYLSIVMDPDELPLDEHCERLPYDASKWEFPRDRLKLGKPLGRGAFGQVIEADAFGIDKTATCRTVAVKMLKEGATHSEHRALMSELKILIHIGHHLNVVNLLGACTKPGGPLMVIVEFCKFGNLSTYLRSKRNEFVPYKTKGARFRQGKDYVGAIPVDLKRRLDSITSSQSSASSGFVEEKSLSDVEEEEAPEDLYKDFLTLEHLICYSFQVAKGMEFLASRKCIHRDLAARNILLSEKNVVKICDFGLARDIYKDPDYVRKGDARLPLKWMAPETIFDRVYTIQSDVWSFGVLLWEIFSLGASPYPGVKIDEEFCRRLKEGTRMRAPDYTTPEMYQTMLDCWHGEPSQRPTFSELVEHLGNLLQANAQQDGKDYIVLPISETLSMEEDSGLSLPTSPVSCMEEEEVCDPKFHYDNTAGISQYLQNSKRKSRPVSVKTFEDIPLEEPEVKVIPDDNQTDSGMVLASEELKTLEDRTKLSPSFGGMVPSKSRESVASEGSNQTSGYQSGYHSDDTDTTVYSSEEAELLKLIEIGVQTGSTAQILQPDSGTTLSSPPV

With `COc1cc2nccc(Oc3ccc4c(c3)OCCN4C(=O)Nc3ccc(F)cc3)c2cc1OC`, the IC50 in data set [1] was found to be 3 nM; with HUVEC [2] it was 2 nM; with HUVEC [3], 300 nM; on Angiopoietin-1 receptor, 1500 nM; in data set [4], 1100 nM; in data set [5], 90 nM. The values for the solubility in data set [6] (setting [20]), in data set [7] and in data set [8] (setting [21]) were over 200 µg/mL, 3.3 µg/mL (≈ 6.94 µM) and 41 µg/mL (≈ 86.2 µM), respectively. Besides, the microsomal CLint in data set [9] was found to be 17 µL/min/mg; in data set [10] it was 74 µL/min/mg. In data set [11], this molecule had a clearance of 13.7 mL/min/kg. Further, the Vd in data set [12] came to 2.1 L/kg. This molecule also showed a half-life in data set [13] of 180 min. In addition, the total exposure AUC(0-inf) in data set [14] stood at 2600 ng·h/mL. In addition, the Cmax in data set [15] worked out at 410 ng/mL. For the same molecule, in data set [16], the time of peak concentration (Tmax) is 2.7 h. Further, the bioavailability in data set [17] came out at 81%.
Consider `COc1cc2nccc(Oc3ccc4c(c3)OCCN4C(=O)Nc3ccc(C)cc3)c2cc1OC`, for which the IC50 in data set [1] amounted to 0.2 nM; in the data set on HUVEC [2], 3 nM; in the data set on HUVEC [3], 280 nM; at Angiopoietin-1 receptor, 1000 nM; in [4] it was 370 nM; in data set [5], 63 nM. The solubility in data set [6] (setting [20]) is over 200 µg/mL; in data set [7], under 1 µg/mL; in [8] (setting [21]), 22 µg/mL (≈ 46.7 µM). Also, the microsomal CLint is 31 µL/min/mg in data set [9] and 104 µL/min/mg in data set [10]. For the same molecule, in data set [11], the clearance was 12 mL/min/kg. Also, the Vd in data set [12] was 2.8 L/kg. The same molecule gave a half-life in data set [13] of 264 min. In data set [14], this molecule gave an AUC(0-inf) of 1300 ng·h/mL. In data set [15], this molecule came in with a Cmax of 300 ng/mL. The time to peak (Tmax) in data set [16] amounted to 1 h. For the same molecule, the bioavailability in [17] came out at 47%.
`COc1cc2nccc(Oc3ccc4c(c3)OCCN4C(=O)Nc3ccc(Cl)cc3)c2cc1OC`: the figures for the solubility in data set [6] (buffer) and in [8] (simulated gi fluid) were 28 µg/mL (≈ 56.9 µM) and 33 µg/mL (≈ 67.1 µM), respectively. The microsomal CLint is under 14 µL/min/mg in data set [9] and 44 µL/min/mg in [10]. Besides, the clearance in data set [11] was 4 mL/min/kg. Besides, in data set [12], the Vd was 1.8 L/kg. Moreover, the half-life in data set [13] is 384 min. The same molecule gave an AUC(0-inf) in data set [14] of 7900 ng·h/mL. The Cmax in data set [15] came to 810 ng/mL; in [19] it was 180 nM. Besides, the time of peak concentration (Tmax) in data set [16] worked out at 3.3 h. The bioavailability in [17] turned out to be 95%. Also, the AUC in [18] was found to be 2.8 µM·h.
